PubChem BioAssay AID623869 (Vanderbilt High Throughput Screening Facility, 2012)
Among all 2,100 compounds or so, about 75 (4%) were called active.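 The calls were made as follows: active = calcium fluorescence trace judged by eye to show a response, as agonist, enhancer of the glutamate response, or inhibitor; inactive = trace judged by eye to show no response.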 The entries come from a sample that favours actives as a whole.

target: Metabotropic glutamate receptor 8 (Rattus norvegicus) (UniProt P70579); assay: mGlu8-mediated intracellular calcium response modulators – cell-based, HEK293 rmGlu8, Gqi9 chimera, Fluo-4 calcium, counter-screen for GIRK activator project, confirmation (AID 623869); details: HEK293 rmGlu8/Gqi9 calcium flux, Fluo-4 fluorescence; glutamate at EC20 added after compound
Procedure, shortened: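 system = HEK-293 cells stably expressing rat mGlu8, plus transient chimeric Gqi9 | measured by = Fluo-4 calcium fluorescence, 1 Hz | timing = compound pre-exposure 4 min, post-glutamate read 2 min | measure = F/F0 fluorescence traces judged visually for each well | medium = HEPES-buffered HBSS at pH 7.4 | doses = single compound addition from 20 µM solution, 0.2% DMSO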

Sequence of Metabotropic glutamate receptor 8 (Rattus norvegicus) (P70579 whole entry, looked up): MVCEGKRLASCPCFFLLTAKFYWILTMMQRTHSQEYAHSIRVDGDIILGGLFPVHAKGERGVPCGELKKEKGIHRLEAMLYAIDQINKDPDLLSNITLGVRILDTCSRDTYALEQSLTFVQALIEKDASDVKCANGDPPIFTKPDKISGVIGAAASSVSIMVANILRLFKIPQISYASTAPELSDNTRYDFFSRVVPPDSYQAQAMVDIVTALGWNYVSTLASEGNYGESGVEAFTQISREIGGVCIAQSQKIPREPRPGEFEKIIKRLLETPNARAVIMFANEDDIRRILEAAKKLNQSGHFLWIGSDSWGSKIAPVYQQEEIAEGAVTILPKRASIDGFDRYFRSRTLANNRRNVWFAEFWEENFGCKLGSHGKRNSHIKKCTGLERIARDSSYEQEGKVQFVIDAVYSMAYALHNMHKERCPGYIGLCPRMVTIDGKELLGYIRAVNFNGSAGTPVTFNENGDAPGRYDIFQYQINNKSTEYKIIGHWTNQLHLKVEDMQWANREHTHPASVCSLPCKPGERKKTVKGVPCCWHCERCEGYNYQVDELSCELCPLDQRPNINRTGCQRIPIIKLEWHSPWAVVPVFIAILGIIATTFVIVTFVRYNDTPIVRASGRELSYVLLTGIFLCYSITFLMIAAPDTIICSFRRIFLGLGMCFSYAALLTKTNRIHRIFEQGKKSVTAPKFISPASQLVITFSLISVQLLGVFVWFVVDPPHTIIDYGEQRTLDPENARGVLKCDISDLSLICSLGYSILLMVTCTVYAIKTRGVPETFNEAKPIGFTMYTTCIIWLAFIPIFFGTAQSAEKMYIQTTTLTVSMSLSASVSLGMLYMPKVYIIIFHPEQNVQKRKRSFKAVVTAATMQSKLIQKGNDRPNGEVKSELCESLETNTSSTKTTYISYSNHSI

SMILES | outcome
Cc1cc(C(=O)CSc2n[nH]c(N)n2)c(C)n1-c1cc(F)ccc1F | inactive; 0
O=C(N/N=C/c1ccccn1)c1ccc(Br)cc1 | inactive; 0
O=C(NC(=S)Nc1ccc(Oc2ccc(Cl)cc2)cc1)c1ccccc1 | inactive; 0
O=C(NC(=S)N1CCCCC1)c1cccs1 | inactive; 0
CCOC(=O)c1ccc(NC(=S)NC(=O)COc2ccccc2)cc1 | inactive; 0
O=[N+]([O-])c1ccc(/C=N/NC(=S)Nc2ccccc2F)o1 | inactive; 0
CC(C)CNC(=S)NC(=O)c1ccccc1Cl | inactive; 0
Cc1oc(-c2ccccc2)nc1CS(=O)CC(=O)O (stereo not drawn) | inactive; 0
Cc1cc(C)c2[nH]c(=S)cc(C)c2c1 | inactive; 0
COc1cc(NC(=O)C(=O)NNC(=O)C2CCCCC2)c(OC)cc1Cl | inactive; 0
CCc1cc(C(=O)NNC(=S)Nc2cc(C)ccc2C)cs1 | inactive; 0
FC(F)(F)c1cnc(NNC(=S)Nc2ccccc2Cl)c(Cl)c1 | active; 1
COc1cc(/C=C2\SC(=S)NC2=O)ccc1OS(=O)(=O)c1ccccc1 | active; 2
O=C1c2ccccc2NC(c2ccc(-c3ccc(Br)cc3)o2)N1O (stereo not drawn) | inactive; 0
CCCc1cc(-c2n[nH]c(=S)n2CC(C)C)cs1 | inactive; 0
CC(=O)Nc1ccc(C(=O)CSc2nc3ccc(C)cc3[nH]2)cc1 | inactive; 0
C=CCNC(=S)Nc1sc2c(c1C(=O)OCC)CC(C(C)C)OC2 (stereo not drawn) | inactive; 0
CCc1ccc(NC(=S)NNC(=O)c2ccccc2OC(F)F)cc1 | inactive; 0
Cc1cccc(NC(=S)N/C(=N/S(=O)(=O)c2ccccc2)c2ccccc2)c1 | inactive; 0
C=CCN(CC=C)C(=S)NC(=O)/C=C/c1ccc(C)cc1 | inactive; 0
O=C(NC(=S)N1CCN(Cc2ccccc2)CC1)c1ccccc1 | inactive; 0
COc1cccc(-n2c(SCC(=O)NCCC3=CCCCC3)nc3n[nH]c(C)c3c2=N)c1 | inactive; 0
S=C(Nc1ccc(Cl)cc1)c1nc2ccccc2[nH]1 | inactive; 0
CCOC(=O)c1c(NC(=S)NC)sc2c1CC(C)(C)SC2 | inactive; 0
CCOC(=O)c1c2n(c3c(NCc4ccccc4)ncnc13)CCCC2 | inactive; 0

SMILES | outcome
CCCc1cc(-c2n[nH]c(=S)n2Cc2ccccc2)cs1 | active; -1
O=c1c2ccccc2[nH]c(=S)n1CCCN1CCN(C2CCCCC2)CC1 | inactive; 0
CCOc1ccc(-c2nc(-c3cccnc3)no2)cc1OCC | active; 2
CC(Oc1ccc(Cl)cc1)C(=O)NNC(=S)NC(=O)c1ccco1 (stereo not drawn) | active; 1
C=CCCCCCCCCc1nc(=S)[nH][nH]1 | inactive; 0
Cc1ccc2c(c1)NC(=O)CC(c1ccccc1)=N2 | active; 2
Cc1ccc(OCC(=O)NNC(=O)C(C)Sc2ncnc3sc(C)c(C)c23)cc1 (stereo not drawn) | inactive; 0
O=C1CC(C(F)(F)C(F)(F)C(F)(F)F)=Nc2ccccc2N1 | inactive; 0
Cc1cccc(N=C2NC(=O)/C(=C/C=C/c3ccco3)S2)c1C | inactive; 0
O=C(Nc1nnc(-c2ccccc2Cl)o1)c1nc2ccccc2s1 | active; 1
O=C(NC(=S)Nc1nc2c(s1)CCCC2)c1ccccc1 | inactive; 0
O=C(COc1ccccc1)NNC(=S)NC(=O)c1ccc(Cl)cc1Cl | active; 1
Cc1onc(-c2ccccc2)c1C(=O)NNC(=S)NC(=O)c1ccc(Br)cc1 | active; 1
C/C(=N\NC(=O)c1cccc(F)c1)c1ccc(Br)s1 | active; 1
CCOC(=O)c1c(NS(=O)(=O)c2ccc(Br)cc2)sc2c1CCC2 | inactive; 0
Cc1ccc(Nc2cc(C)nn2-c2nc(C)cc(=O)[nH]2)cc1 | active; -1
Cc1ccc(NC(=S)c2nc3ccccc3[nH]2)c(C)c1 | inactive; 0
COc1ccc(-c2nnc(NC(=O)c3ccc(F)cc3)o2)cc1 | inactive; 0
O=C(NC(=S)NNC(=O)c1cccs1)c1ccc(Br)o1 | active; 1
O=C1c2ccccc2NC(c2ccc(-c3cccc(Cl)c3)o2)N1O (stereo not drawn) | inactive; 0
O=C(NNC(=S)Nc1cccc2ccccc12)c1cccc(Br)c1 | inactive; 0
O=C(NC(=S)Nc1ccc(N2CCOCC2)c(Cl)c1)c1cncc(Br)c1 | inactive; 0
O=C1OC2(CCCCC2)OC(=O)C1=CNc1nc2ccccc2s1 | inactive; 0
Cc1nc(SC2CCOC2=O)c2c(C)c(C)sc2n1 (stereo not drawn) | inactive; 0
FC(F)(F)c1cnc(NNC(=S)Nc2ccc(Cl)cc2)c(Cl)c1 | inactive; 4

SMILES | outcome
O=C(NNc1nc2ccccc2nc1C(F)(F)F)c1ccccc1 | inactive; 0
C/C(=N\NC(=O)c1ccc(Cl)cc1)c1ccc(Br)s1 | inactive; 0
Cc1ccc(C)c(OCC(=O)Nc2nc3ccc([N+](=O)[O-])cc3s2)c1C | inactive; 0
C=COCCNC(=O)Nc1ccc(Cl)c(Cl)c1 | inactive; 4
C=CCN(CC=C)C(=S)NC(=O)c1ccc([N+](=O)[O-])cc1 | inactive; 0
CCn1nc(C(=O)OCC(=O)N2CCc3ccccc32)c2ccccc2c1=O | inactive; 0
COc1ccc(C)cc1NC(=O)C(=O)NNC(=O)c1ccco1 | inactive; 0
COc1ccccc1C(=O)NC(=S)NNC(=O)c1sc2ccccc2c1Cl | inactive; 3
CC1(C)CC(=O)C2=C(C1)OC(/N=C/N1CCOCC1)=C(C#N)C2c1ccccc1 (stereo not drawn) | inactive; 0
O=C(NNC(=O)c1cccs1)Nc1cccc(Cl)c1 | inactive; 0
O=C(NC(=S)N1CCN(c2ccc(Cl)cc2[N+](=O)[O-])CC1)c1cccs1 | inactive; 0
CC(=O)c1cccc(NC(=S)NC(=O)c2cccc(C)c2)c1 | inactive; 0
Cc1ccc(C(=O)NNc2nc3ccccc3nc2C(F)(F)F)cc1 | inactive; 0
CCOc1ccc2nc(/N=C/c3c(C)[nH]n(-c4ccc(C)cc4)c3=O)sc2c1 | inactive; 0
O=c1c(-c2ccccc2)nc(-c2ccccc2)cn1O | inactive; 0
O=C(N/C(=N\O)c1ccccc1)Nc1ccc(Cl)cc1 | active; 2
Cc1ccccc1NC(=S)NC(=O)CCc1ccccc1 | inactive; 0
CCn1c(O)c(N=NC(=O)CNc2cccc(C)c2)c2ccccc21 | inactive; 0
CCC1c2ccc(C)n2CCN1C(=O)Nc1ccccc1C(=O)OC (stereo not drawn) | active; 2
Cc1ccc(-c2cc(-c3ccccc3)[nH]c(=S)c2C#N)cc1 | inactive; 0
CCCOC(=S)NC(=O)c1sc2ccccc2c1Cl | inactive; 0
CCC1CCCCN1C(=S)NC(=O)c1ccc([N+](=O)[O-])cc1 (stereo not drawn) | inactive; 0
CC1=NCCN1S(=O)(=O)c1cc(Cl)ccc1Cl | inactive; 0
